Experimental data reported in ChEMBL document CHEMBL1157645, “Synthesis of 2-(thienyl-2-yl or -3-yl)-4-furyl-6-aryl pyridine derivatives and evaluation of their topoisomerase I and II inhibitory activity, cytotoxicity, and structure-activity relationship” (Bioorg Med Chem, 2010).

How the values were obtained:
[1] = target: DNA topoisomerase 2-alpha (Homo sapiens) (UniProt P11388); test: Inhibition of human recombinant DNA topoisomerase 2 assessed as inhibition of relaxation of supercoiled pBR322 DNA at 100 uM by agarose gel electrophoresis
Chain of DNA topoisomerase 2-alpha (Homo sapiens) (P11388 whole entry): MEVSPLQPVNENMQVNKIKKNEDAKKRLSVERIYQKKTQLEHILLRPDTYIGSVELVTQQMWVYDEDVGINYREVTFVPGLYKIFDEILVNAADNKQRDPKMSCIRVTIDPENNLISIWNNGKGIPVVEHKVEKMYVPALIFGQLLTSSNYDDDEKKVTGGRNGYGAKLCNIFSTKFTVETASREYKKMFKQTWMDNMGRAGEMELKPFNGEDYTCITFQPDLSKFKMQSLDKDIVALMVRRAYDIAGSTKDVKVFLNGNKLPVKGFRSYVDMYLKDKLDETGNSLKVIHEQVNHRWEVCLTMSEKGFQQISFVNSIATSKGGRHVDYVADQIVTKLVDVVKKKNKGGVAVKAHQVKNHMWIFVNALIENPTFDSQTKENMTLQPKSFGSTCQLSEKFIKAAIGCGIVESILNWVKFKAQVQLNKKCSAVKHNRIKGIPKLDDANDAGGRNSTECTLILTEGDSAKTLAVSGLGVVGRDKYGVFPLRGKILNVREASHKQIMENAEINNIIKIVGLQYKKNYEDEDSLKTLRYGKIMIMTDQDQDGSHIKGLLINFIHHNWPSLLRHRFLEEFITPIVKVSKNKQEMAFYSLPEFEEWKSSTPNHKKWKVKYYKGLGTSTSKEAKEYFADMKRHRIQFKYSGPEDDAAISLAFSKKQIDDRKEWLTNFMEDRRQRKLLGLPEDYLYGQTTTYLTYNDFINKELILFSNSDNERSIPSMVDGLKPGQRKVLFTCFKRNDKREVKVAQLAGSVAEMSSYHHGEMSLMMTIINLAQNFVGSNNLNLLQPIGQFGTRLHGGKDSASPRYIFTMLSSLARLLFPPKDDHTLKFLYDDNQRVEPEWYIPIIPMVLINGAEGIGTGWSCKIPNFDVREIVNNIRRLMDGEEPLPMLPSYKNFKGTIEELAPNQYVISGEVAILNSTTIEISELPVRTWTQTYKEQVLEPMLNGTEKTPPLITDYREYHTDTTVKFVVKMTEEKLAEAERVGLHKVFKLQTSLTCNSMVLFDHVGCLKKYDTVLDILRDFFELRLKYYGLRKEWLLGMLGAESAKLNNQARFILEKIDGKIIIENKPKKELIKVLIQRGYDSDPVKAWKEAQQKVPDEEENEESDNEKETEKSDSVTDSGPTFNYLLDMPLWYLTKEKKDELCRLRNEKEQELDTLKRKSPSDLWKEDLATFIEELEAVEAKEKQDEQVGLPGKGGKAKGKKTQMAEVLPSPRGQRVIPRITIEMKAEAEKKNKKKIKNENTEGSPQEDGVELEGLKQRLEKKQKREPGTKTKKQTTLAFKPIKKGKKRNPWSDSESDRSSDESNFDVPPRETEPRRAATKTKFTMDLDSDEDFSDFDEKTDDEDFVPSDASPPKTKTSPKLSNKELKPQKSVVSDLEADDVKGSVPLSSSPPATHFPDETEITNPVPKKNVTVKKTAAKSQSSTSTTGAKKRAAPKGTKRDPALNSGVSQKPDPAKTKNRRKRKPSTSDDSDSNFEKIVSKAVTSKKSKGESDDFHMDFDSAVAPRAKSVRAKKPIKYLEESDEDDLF
Summary of the method: (§1)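 pBR322 DNA was incubated with two units of human topo IIα, with or without compound (DMSO stocks at 20 mM), in 10 mM Tris–HCl pH 7.9 with 50 mM NaCl, 5 mM MgCl₂, 1 mM EDTA, 1 mM ATP and BSA, for 30 min at 30 °C. The reaction was stopped with EDTA and run on 1% agarose in TAE at 25 V for 4 h. Gels were stained with ethidium bromide, and supercoiled DNA was quantified under UV.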

[2] = tested on: K562; test: Cytotoxicity against human K562 cells in presence of 10% fetal bovine serum; type: functional, cell-based
Summary of the method: (§2)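 Cells cultured per supplier's instructions and seeded at 2–4 × 10⁴ cells per well. On day 2 the medium was replaced with medium containing graded compound concentrations. On day 4 cell counting kit-8 was added for a further 4 h, and absorbance was read at 450 nm. Values are 50% inhibitory concentrations, given as mean from three experiments run in triplicate.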

[3] = target: DNA topoisomerase 2-alpha (Homo sapiens) (UniProt P11388); test: Inhibition of human recombinant DNA topoisomerase 2 assessed as inhibition of relaxation of supercoiled pBR322 DNA at 20 uM by agarose gel electrophoresis; summary of the method: as §1
[4] = tested on: DU-145; test: Cytotoxicity against human DU145 cells in presence of 10% fetal bovine serum; type: functional, cell-based; summary of the method: as §2
[5] = tested on: MCF7; test: Cytotoxicity against human MCF7 cells in presence of 10% fetal bovine serum; type: functional; summary of the method: as §2
[6] = tested on: HeLa; test: Cytotoxicity against human HeLa cells in presence of 10% fetal bovine serum; type: functional, cell-based; summary of the method: as §2
[7] = tested on: HCT-15; test: Cytotoxicity against human HCT15 cells in presence of 10% fetal bovine serum; type: functional, cell-based; summary of the method: as §2
[8] = target: T1, DNA topoisomerase 1 (Homo sapiens) (UniProt P11387); test: Inhibition of human recombinant topoisomerase 1 assessed as inhibition of relaxation of supercoiled pBR322 DNA at 100 uM by agarose gel electrophoresis
T1 sequence (whole entry): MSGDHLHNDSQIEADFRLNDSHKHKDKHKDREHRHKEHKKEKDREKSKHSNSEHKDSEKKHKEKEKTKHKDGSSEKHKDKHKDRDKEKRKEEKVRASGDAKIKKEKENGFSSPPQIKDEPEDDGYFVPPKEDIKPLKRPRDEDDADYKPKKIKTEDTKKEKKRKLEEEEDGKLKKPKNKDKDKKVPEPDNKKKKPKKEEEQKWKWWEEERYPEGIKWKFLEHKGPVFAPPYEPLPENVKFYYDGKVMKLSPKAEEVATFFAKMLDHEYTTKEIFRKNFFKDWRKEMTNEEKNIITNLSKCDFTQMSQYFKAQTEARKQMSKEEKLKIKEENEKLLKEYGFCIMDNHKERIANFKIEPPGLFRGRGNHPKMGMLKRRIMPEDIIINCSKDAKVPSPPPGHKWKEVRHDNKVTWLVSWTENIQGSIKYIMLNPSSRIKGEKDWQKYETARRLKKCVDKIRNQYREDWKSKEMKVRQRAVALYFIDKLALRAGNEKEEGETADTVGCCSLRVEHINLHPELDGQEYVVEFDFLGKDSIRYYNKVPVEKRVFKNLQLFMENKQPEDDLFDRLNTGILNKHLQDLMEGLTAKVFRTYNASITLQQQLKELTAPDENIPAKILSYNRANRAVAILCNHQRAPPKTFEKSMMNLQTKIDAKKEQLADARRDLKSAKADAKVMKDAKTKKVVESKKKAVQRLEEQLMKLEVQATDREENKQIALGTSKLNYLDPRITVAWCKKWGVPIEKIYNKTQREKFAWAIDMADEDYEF
Summary of the method: (§3)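 100 ng pBR322 DNA was incubated with 0.4 units of recombinant human topo I, with or without compound (DMSO stocks at 20 mM), for 30 min at 37 °C in 10 mM Tris–HCl pH 7.9, 150 mM NaCl, 0.1% BSA, 1 mM spermidine and 5% glycerol. The reaction was stopped with sarkosyl/bromophenol blue/glycerol and run on 1% agarose in TAE at 15 V for 7 h. Relaxation was read from ethidium bromide staining.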

[9] = target: T1, DNA topoisomerase 1 (Homo sapiens); test: Inhibition of human recombinant topoisomerase 1 assessed as inhibition of relaxation of supercoiled pBR322 DNA at 20 uM by agarose gel electrophoresis; summary of the method: as §3

Row | Compound | inhibition [1] [%] | IC50 [2] [µM] | inhibition [3] [%] | IC50 [4] [µM] | IC50 [5] [µM] | IC50 [6] [µM] | IC50 [7] [µM] | inhibition [8] [%] | inhibition [9] [%]
1 | Clc1ccc(-c2cc(-c3ccco3)nc(-c3cccs3)c2)o1 | 38.5 | 16 | 25.5 | 21.8 | 5.27 | 18.8 | > 50 | 16 | –
2 | Clc1ccc(-c2cc(-c3ccc(Cl)o3)cc(-c3ccsc3)n2)cc1 | 75.9 | 18.7 | 65.7 | 19.5 | 1.77 | 8.41 | 5.19 | 29.8 | 5.2
3 | Clc1cccc(-c2cc(-c3ccc(Cl)o3)cc(-c3ccsc3)n2)c1 | 75.9 | 23 | 75.4 | 10.4 | 4.26 | 8.71 | 13.7 | 0 | –
4 | Clc1ccc(-c2cc(-c3ccsc3)nc(-c3ccccc3Cl)c2)o1 | 64.1 | 17.2 | 59.5 | 19.3 | 1.71 | 8.07 | 4.57 | 0 | –
5 | Cc1ccc(-c2cc(-c3ccoc3)cc(-c3ccsc3)n2)cc1 | 14.2 | 47.8 | – | 13 | 9.32 | 1.47 | 44.8 | 13.2 | –
6 | Clc1ccc(-c2cc(-c3cccnc3)nc(-c3ccsc3)c2)o1 | 86.5 | 21.7 | 60.8 | 21.6 | > 50 | > 50 | > 50 | 0 | –
7 | Clc1ccc(-c2cc(-c3cccs3)nc(-c3ccccc3Cl)c2)o1 | 35 | 17.2 | 15.4 | 16.8 | 1.93 | 18.5 | 6.19 | 41.3 | 8
8 | CC[C@@]1(O)C(=O)OCc2c1cc1n(c2=O)Cc2cc3ccccc3nc2-1 [CAMPTOTHECIN] | – | 0.08 | – | 0.94 | 0.05 | 0.63 | 0.64 | – | –
9 | Clc1ccc(-c2cc(-c3ccsc3)nc(-c3ccccn3)c2)o1 | 63.1 | 21.9 | 60.9 | 10.9 | 21 | 22.5 | > 50 | 0 | –
10 | Clc1ccc(-c2cc(-c3ccsc3)nc(-c3ccco3)c2)o1 | 78.6 | 22.4 | 63.8 | 18.9 | 21.3 | > 50 | > 50 | 8.2 | –
11 | Cc1ccc(-c2cc(-c3ccc(Cl)o3)cc(-c3ccsc3)n2)cc1 | 78.9 | 19.9 | 70.2 | 21.2 | 0.63 | 16.2 | 7.41 | 2.6 | –
12 | Clc1ccc(-c2cc(-c3cccnc3)nc(-c3cccs3)c2)o1 | 51.5 | 22.3 | 30.9 | 13 | 2.87 | 14.6 | 1.24 | 25.8 | –
13 | Clc1ccc(-c2cc(-c3ccco3)cc(-c3cccs3)n2)cc1 | 31.4 | > 100 | – | > 100 | 24.6 | 32.7 | > 100 | 2.7 | –
14 | Cc1ccccc1-c1cc(-c2ccc(Cl)o2)cc(-c2ccsc2)n1 | 59.6 | 18.4 | 46.3 | 24.8 | 1.23 | 9.77 | 4.63 | 6.7 | –
15 | Clc1ccc(-c2cc(-c3ccc(Cl)o3)cc(-c3cccs3)n2)cc1 | 42.5 | 20.9 | 38.1 | 19.2 | 2.45 | 21.3 | 14.2 | 38.9 | 6.3
16 | Cc1cccc(-c2cc(-c3ccc(Cl)o3)cc(-c3ccsc3)n2)c1 | 64.1 | 20.2 | 56.7 | 17.9 | 1.28 | 20.3 | 21.7 | 7.5 | –
17 | COc1cccc2c1C(=O)c1c(O)c3c(c(O)c1C2=O)C[C@@](O)(C(=O)CO)C[C@@H]3O[C@H]1C[C@H](N)[C@H](O)[C@H](C)O1.Cl [DOXORUBICIN HYDROCHLORIDE] | – | 2.45 | – | 1.98 | 1.25 | – | 2.32 | – | –
18 | Cc1ccc(-c2cc(-c3ccc(Cl)o3)cc(-c3cccs3)n2)cc1 | 21.8 | 21.5 | – | 19.3 | 1.33 | 16.3 | 9.89 | 41.8 | 9.3
19 | Clc1ccc(-c2cc(-c3ccoc3)cc(-c3ccsc3)n2)cc1 | 20.5 | 0.73 | – | 37.6 | 56.1 | 4.14 | > 100 | 0 | –
20 | Clc1ccc(-c2cc(-c3ccoc3)cc(-c3cccs3)n2)cc1 | 30.2 | 21.1 | – | 21.1 | 29.1 | 5.53 | 50 | 0 | –
21 | Clc1cccc(-c2cc(-c3ccc(Cl)o3)cc(-c3cccs3)n2)c1 | 44.7 | 19.8 | 32.7 | 18.1 | 2.86 | 12.8 | 15.5 | 42 | 8.5
22 | COc1cc([C@@H]2c3cc4c(cc3[C@@H](O[C@@H]3O[C@@H]5CO[C@@H](C)O[C@H]5[C@H](O)[C@H]3O)[C@H]3COC(=O)[C@H]23)OCO4)cc(OC)c1O [ETOPOSIDE] | – | 2.84 | – | 2.45 | 1.66 | 1.57 | 1.29 | – | –
23 | Cc1ccc(-c2cc(-c3ccc(Cl)o3)cc(-c3ccsc3)n2)o1 | 62.6 | 23.3 | 34.7 | 18.5 | 1.42 | > 50 | > 50 | 9.1 | –
